According to ChEMBL document CHEMBL6177989, “Development of Diaryl Hydrazones for Alleviation of Mitochondrial Oxidative Stress in Preeclampsia” (2025):
Active and inactive are the calls of the source. No cut-off for these calls is given here.

What was measured:
[1] = Antioxidant activity assessed as trolox equivalent of ABTS radical scavenging activity at […] measured up to 12 mins by absorbance based analysis; format: functional
Procedure, shortened: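 ABTS radical generated 12–24 h before assay; compounds tested at 500 μM final antioxidant concentration; absorbance read on plate reader at 25 °C. Percent scavenging standardized to Trolox scavenging to give Trolox equivalents; mean ± SD of three independent repeats.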

[2] = Antioxidant activity assessed as trolox equivalent of DPPH radical scavenging activity […] measured every 15 mins for 60 mins by absorbance based assay; format: functional
Procedure, shortened: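 DPPH radical scavenging by absorbance at 25 °C, compounds at 200 μM antioxidant concentration. Percent scavenging from control vs sample absorbance; 60 min value divided by 60 min Trolox value to give Trolox equivalents. Mean ± SD, four independent repeats.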

[3] = Antioxidant activity assessed as trolox equivalent of ORAC radical scavenging activity […] measured every 2 mins for 60 mins by UV-Vis / fluorescence plate reader based analysis; format: functional
Procedure, shortened: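 ORAC: fluorescein with AAPH, fluorescence read 30 times; net AUC relative to AAPH control and no-AAPH maximum. Compounds at 80 μM; Trolox calibration (3.125–100 μM) of percent scavenging vs ln concentration gives Trolox equivalent concentration. 25 °C; mean ± SD, three independent repeats.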

[4] = tested on: HTR-8/SVneo; assay: Antioxidant activity in H2O2 induced human HTR-8/SVneo cells assessed as reduction in sFLT-1 protein expression at 0.1 to 50 uM preincubated for 30 mins followed by H2O2 addition and measured after 20 hrs by ELISA method; format: functional, cell-based; settings: dose 0.1-50 µM, time 20.5 hrs
Procedure, shortened: (§1)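 HTR-8/SVneo cells in RPMI with 5% FBS, 37 °C, 5% CO2, pretreated 30 min with 0.1–50 μM compound, then 100 μM H2O2 for 20 h with compound present throughout. Supernatant sFLT-1 measured by human VEGFR1 ELISA; MitoTEMPO as reference antioxidant; 5 repeat experiments.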

[5] = Antioxidant activity in H2O2 induced human HTR-8/SVneo cells assessed as reduction in sFLT-1 protein expression at 0.1 to 50 uM preincubated for 30 mins followed by H2O2 addition and measured after 20 hrs by ELISA method relative to MitoTEMPO; format: functional; set-up: scale not given: the % may be the effect or the level left; settings: dose 0.1-50 µM, time 20.5 hrs; procedure, shortened: as §1
[6] = Antioxidant activity in H2O2 induced human HTR-8/SVneo cells assessed as reduction in mitochondrial derived ROS production at 50 uM preincubated for 30 mins followed by H2O2 addition and measured after 20 hrs by MitoSOX red staining based immunofluorescence analysis relative to control; format: functional; set-up: scale not given: the % may be the effect or the level left; settings: time 20.5 hrs
Procedure, shortened: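 HTR8 cells pretreated 30 min with 50 μM compound, then 100 μM H2O2 for 20 h. Mitochondrial superoxide imaged with MitoSOX Red by fluorescence microscopy at 20×; OD per cell surface area over 3 high-power fields per sample, n = 4 per group; median [IQR], Mann–Whitney U test.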

Row | Compound | Activity [1] | Activity [2] | Activity [3] | Activity [4] | Activity [5] [%] | Activity [6] [%]
1 | C(=N\Nc1ccccc1)/c1ccc2ccccc2c1 | Active | Active | Active | – | – | –
2 | Fc1c(F)c(F)c(/C=N/Nc2ccc(C(F)(F)F)cc2)c(F)c1F | Active | Active | Active | Active | – | –
3 | C/C(=N\Nc1ccccc1)c1ccc(Cl)cc1 | Active | Active | Active | – | – | –
4 | COc1ccc(N/N=C(\C)c2cc3ccc(OC)cc3oc2=O)cc1 | Active | Active | Active | – | – | –
5 | Cc1ccc(C)c(N/N=C/c2ccc3ccccc3c2)c1 | Active | Active | Active | – | – | –
6 | COc1ccc(N/N=C/c2ccc3ccccc3c2)cc1 | Active | Active | Active | – | – | –
7 | COc1ccc(/C=N/Nc2ccc(C(F)(F)F)cc2)c(O)c1 | Active | Active | Active | Active | – | –
8 | O=[N+]([O-])c1ccc(/C=N/Nc2cccc(C(F)(F)F)c2)cc1 | Active | Active | Active | Active | – | –
9 | COc1ccc(N/N=C(\C)c2ccc([N+](=O)[O-])cc2)cc1 | Weak_effect | Weak_effect | Active | – | – | –
10 | COc1ccc(N/N=C/c2ccc(/C=N/Nc3ccc(OC)cc3)cc2)cc1 | Active | Active | Active | – | – | –
11 | COc1ccc(N/N=C/c2ccc([N+](=O)[O-])cc2)cc1 | – | – | Active | – | – | –
12 | C(=N\Nc1ccccc1)/c1c[nH]c2ccccc12 | Active | Active | Active | – | – | –
13 | COc1ccc(/C(C)=N/Nc2ccccc2)c(O)c1 | Active | Active | Active | – | – | –
14 | COc1ccc(/C=N/Nc2cccc(C(F)(F)F)c2)cc1OC | Active | Active | Active | Active | 10 | –
15 | C/C(=N\Nc1cc(C)ccc1C)c1cccc([N+](=O)[O-])c1 | Weak_effect | Weak_effect | Active | – | – | –
16 | O=[N+]([O-])c1cccc(N/N=C/c2ccc3ccccc3c2)c1 | Active | Active | Weak_effect | – | – | –
17 | C/C(=N\Nc1ccccc1)c1ccc(C)cc1 | Active | Active | Active | – | – | –
18 | FC(F)(F)c1ccccc1N/N=C/c1c2ccccc2cc2ccccc12 | Active | Active | Weak_effect | – | – | –
19 | FC(F)(F)c1cccc(N/N=C/c2ccc(/C=N/Nc3cccc(C(F)(F)F)c3)cc2)c1 | Active | Active | Active | Active | – | –
20 | CN(C)c1ccc(/C=N/Nc2ccc(C(F)(F)F)cc2)cc1 | Active | Active | Active | Active | – | –
21 | Clc1ccc(N/N=C/c2ccc3ccccc3c2)cc1 | Active | Active | – | – | – | –
22 | C/C(=N\Nc1cc(C)ccc1C)c1ccc([N+](=O)[O-])cc1 | Weak_effect | Weak_effect | Active | – | – | –
23 | CN(C)c1ccc(/C=N/Nc2ccccc2C(F)(F)F)cc1 | Active | Active | Active | Active | – | –
24 | CN(C)c1ccc(/C=N/Nc2cccc(C(F)(F)F)c2)cc1 | Active | Active | Active | Active | 10 | 50
